From ChEMBL document CHEMBL1156353, “Synthetic secofriedelane and friedelane derivatives as inhibitors of human lymphocyte proliferation and growth of human cancer cell lines in vitro” (J Nat Prod, 2001)
Calls of active or inactive are those of the source. The rule behind the calls is not given here.

Tests used:
MCF7 = assay: Cytotoxicity against human MCF7 cells by SRB assay; type: functional
In short: (§1)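 Lines from NCI, kept adherent in RPMI-1640 with 5% heat-inactivated FBS, 2 mM glutamine, 50 µg/mL gentamicin, 37 °C, 5% CO2; plated at densities ensuring exponential growth. Growth measured by NCI screening protocol with sulforhodamine B staining; GI50 per NCI method, means ± SEM from 3-6 independent experiments in duplicate. Compounds from DMSO stocks.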

TK-10 = assay: Cytotoxicity against human TK10 cells by SRB assay; type: functional; in short: as §1
UACC-62 = assay: Cytotoxicity against human UACC62 cells by SRB assay; type: functional; in short: as §1
NCI-H460 = assay: Cytotoxicity against human NCI-H460 cells by SRB assay; type: functional; in short: as §1
SF-268 = assay: Cytotoxicity against human SF268 cells by SRB assay; type: functional; in short: as §1
T-cell [1] = assay: Inhibition of PHA-induced human T cell proliferation at 100 uM after 24 hrs by MTT assay; type: functional, cell-based
[2] = (§2) Inhibition of PHA-induced human T cell proliferation after 24 hrs by MTT assay; type: functional, cell-based
In short: (§3)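 Human peripheral blood mononuclear cells (Histopaque-1077 isolation) stimulated with PHA 10 µg/mL as T-mitogen, in RPMI-1640 with 10% heat-inactivated FBS, 2 mM glutamine; compounds from DMSO stocks; colorimetric MTT read-out; cyclosporin A positive control. IC50 as means ± SEM from 3-6 independent experiments in duplicate.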

T-cell [3] = assay: as §2; type: functional, cell-based; in short: as §3
[4] = Cytotoxicity against human T cells assessed as cell viability at IC50 after 24 hrs by MTT assay; type: cell-based; conditions: read-out: Activity
In short: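 Peripheral blood mononuclear cells from healthy volunteers (Histopaque-1077), (2-3) × 10⁶ cells/mL in RPMI-1640 with 10% heat-inactivated FBS, 2 mM glutamine, gentamicin, exposed 24 h to compound; MTT (1 mg/mL) 4 h, formazan dissolved in SDS/DMF pH 4.7 overnight at 37 °C, OD 550 nm. Viability as % of unexposed cells; below 70% counted as toxic.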

In the case of C[C@H]1[C@@H](O)CC[C@@H]2[C@]1(C)CC[C@H]1[C@@]2(C)CC[C@@]2(C)[C@@H]3CC(C)(C)CC[C@]3(C)CC[C@]12C [EPIFRIEDELINOL], the GI50 (MCF7) is reported as over 100 µM, the GI50 (TK-10) is reported as over 100 µM and the GI50 (UACC-62) is reported as over 100 µM. The GI50 (NCI-H460) was over 100 µM, the GI50 (SF-268) was over 100 µM and the Activity (T-cell [1]) was “inactive”.
With C[C@H]1C(=O)[C@H](O)C[C@@H]2[C@]1(C)CC[C@H]1[C@@]2(C)CC[C@@]2(C)[C@@H]3CC(C)(C)CC[C@]3(C)CC[C@]12C the GI50 (MCF7) was 59.5 µM, the GI50 (TK-10) was 90.5 µM and the GI50 (UACC-62) was 86 µM. The GI50 (NCI-H460) was 67.8 µM, the GI50 (SF-268) was 95.8 µM and the IC50 [2] was 82.3 µM. The Activity (T-cell [3]) was “Dose-dependent effect” and the viability at 24 h [4] was 92.7%.
C[C@H]1[C@H](O)C(=O)C[C@@H]2[C@]1(C)CC[C@H]1[C@@]2(C)CC[C@@]2(C)[C@@H]3CC(C)(C)CC[C@]3(C)CC[C@]12C showed a GI50 (MCF7) of over 100 µM, a GI50 (TK-10) of over 100 µM and a GI50 (UACC-62) of over 100 µM. For the same molecule, the GI50 (NCI-H460) was over 100 µM, the GI50 (SF-268) was over 100 µM and the Activity (T-cell [1]) was “inactive”.
With C[C@@H](C(=O)O)[C@@]1(C)CC[C@H]2[C@@](C)(CC[C@@]3(C)[C@@H]4CC(C)(C)CC[C@]4(C)CC[C@]23C)[C@@H]1CC=O the GI50 (MCF7) was 7 µM, the GI50 (TK-10) was 10.1 µM and the GI50 (UACC-62) was 9.9 µM. The GI50 (NCI-H460) was 5.4 µM, the GI50 (SF-268) was 17.2 µM and the IC50 [2] was 10.7 µM. For the same molecule, the Activity (T-cell [3]) was “Dose-dependent effect” and the viability at 24 h [4] was 89%.
With CC(=O)O[C@@H]1CC[C@@H]2[C@](C)(CC[C@H]3[C@@]2(C)CC[C@@]2(C)[C@@H]4CC(C)(C)CC[C@]4(C)CC[C@]32C)[C@H]1C the Activity (T-cell [1]) was “inactive”.
With COC(=O)[C@H](C)[C@@]1(C)CC[C@H]2[C@@](C)(CC[C@@]3(C)[C@@H]4CC(C)(C)CC[C@]4(C)CC[C@]23C)[C@@H]1CC=O the GI50 (MCF7) was over 100 µM, the GI50 (TK-10) was over 100 µM and the GI50 (UACC-62) was over 100 µM. For the same molecule, the GI50 (NCI-H460) was over 100 µM, the GI50 (SF-268) was over 100 µM and the Activity (T-cell [1]) was “inactive”.
Molecule C[C@H]1[C@@H](O)[C@H](O)C[C@@H]2[C@]1(C)CC[C@H]1[C@@]2(C)CC[C@@]2(C)[C@@H]3CC(C)(C)CC[C@]3(C)CC[C@]12C [PACHYSANDIOL A] has a GI50 (MCF7) of 66.4 µM, a GI50 (TK-10) of 95.7 µM and a GI50 (UACC-62) of 83.3 µM. It also gave a GI50 (NCI-H460) of 79.4 µM, a GI50 (SF-268) of 15.5 µM and an IC50 [2] of 79.1 µM. For the same molecule, the Activity (T-cell [3]) was “Dose-dependent effect” and the viability at 24 h [4] was 113%.
Molecule C[C@H]1[C@H](O)CC[C@@H]2[C@]1(C)CC[C@H]1[C@@]2(C)CC[C@@]2(C)[C@@H]3CC(C)(C)CC[C@]3(C)CC[C@]12C has a GI50 (MCF7) of over 100 µM, a GI50 (TK-10) of over 100 µM and a GI50 (UACC-62) of over 100 µM. The GI50 (NCI-H460) was over 100 µM, the GI50 (SF-268) was over 100 µM and the Activity (T-cell [1]) was “inactive”.
For C[C@H]1C(=O)CC[C@@H]2[C@]1(C)CC[C@H]1[C@@]2(C)CC[C@@]2(C)[C@@H]3CC(C)(C)CC[C@]3(C)CC[C@]12C [FRIEDELINE], the GI50 (MCF7) was over 100 µM, the GI50 (TK-10) was over 100 µM and the GI50 (UACC-62) was over 100 µM. For the same molecule, the GI50 (NCI-H460) was over 100 µM, the GI50 (SF-268) was over 100 µM and the Activity (T-cell [1]) was “inactive”.
For C[C@H]1C(=O)C=C[C@@H]2[C@]1(C)CC[C@H]1[C@@]2(C)CC[C@@]2(C)[C@@H]3CC(C)(C)CC[C@]3(C)CC[C@]12C, the GI50 (MCF7) was over 100 µM, the GI50 (TK-10) was over 100 µM and the GI50 (UACC-62) was over 100 µM. The GI50 (NCI-H460) was over 100 µM, the GI50 (SF-268) was over 100 µM and the Activity (T-cell [1]) was “inactive”.
In the case of COc1cccc2c1C(=O)c1c(O)c3c(c(O)c1C2=O)C[C@@](O)(C(=O)CO)C[C@@H]3O[C@H]1C[C@H](N)[C@H](O)[C@H](C)O1 [DOXORUBICIN], the GI50 (MCF7) is reported as 0.055 µM, the GI50 (TK-10) is reported as 0.57 µM and the GI50 (UACC-62) is reported as 0.094 µM. It also gave a GI50 (NCI-H460) of 0.0081 µM and a GI50 (SF-268) of 0.093 µM.
Molecule CC1=C(O)C(=O)C[C@H]2[C@]3(C)CC[C@@]4(C)[C@@H]5CC(C)(C)CC[C@]5(C)CC[C@]4(C)[C@H]3CC[C@]12C has a GI50 (MCF7) of over 100 µM, a GI50 (TK-10) of over 100 µM and a GI50 (UACC-62) of over 100 µM. The GI50 (NCI-H460) was over 100 µM, the GI50 (SF-268) was over 100 µM and the Activity (T-cell [1]) was “inactive”.
